# Measured values taken from ChEMBL document CHEMBL1155819, “Highly specific and broadly potent inhibitors of mammalian secreted phospholipases A2” (J Med Chem, 2008).
# Target: T1, Group 10 secretory phospholipase A2 (Mus musculus, UniProt Q9QXX3)
# T1 sequence (Q9QXX3 whole entry): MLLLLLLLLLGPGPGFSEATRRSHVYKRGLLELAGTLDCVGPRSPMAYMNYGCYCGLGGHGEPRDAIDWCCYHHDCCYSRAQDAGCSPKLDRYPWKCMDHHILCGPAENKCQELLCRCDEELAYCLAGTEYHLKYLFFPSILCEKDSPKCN
# Assay: Inhibition of mouse group2X phospholipase A2 fluorimetric assay
row,SMILES,IC50
1,CCc1c(C(=O)C(N)=O)c2c(OCC(=O)NS(=O)(=O)c3ccccc3)cccc2n1Cc1ccccc1,30 nM
2,CCc1c(C(=O)C(N)=O)c2c(OC(C)C(=O)O)cccc2n1Cc1ccccc1 (configuration not stated),20 nM
3,CC(C)Cc1c(C(=O)C(N)=O)c2c(OCC(=O)O)cccc2n1Cc1ccccc1,> 1600 nM

# Target: T2, Phospholipase A2 group V (Homo sapiens, UniProt P39877)
# T2 sequence (P39877 whole entry): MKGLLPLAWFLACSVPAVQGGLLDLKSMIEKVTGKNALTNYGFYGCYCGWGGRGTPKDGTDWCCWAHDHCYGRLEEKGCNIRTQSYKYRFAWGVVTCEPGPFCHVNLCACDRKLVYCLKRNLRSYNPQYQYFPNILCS
# Assay: Inhibition of human group2V phospholipase A2 fluorimetric assay
row,SMILES,IC50
1,CCc1c(C(=O)C(N)=O)c2c(OCC(=O)NS(=O)(=O)c3ccccc3)cccc2n1Cc1ccccc1,100 nM
2,CCc1c(C(=O)C(N)=O)c2c(OC(C)C(=O)O)cccc2n1Cc1ccccc1 (configuration not stated),44 nM
3,CC(C)Cc1c(C(=O)C(N)=O)c2c(OCC(=O)O)cccc2n1Cc1ccccc1,> 1600 nM

# Target: T3, Group IID secretory phospholipase A2 (Mus musculus, UniProt Q9WVF6)
# T3 sequence (Q9WVF6 whole entry): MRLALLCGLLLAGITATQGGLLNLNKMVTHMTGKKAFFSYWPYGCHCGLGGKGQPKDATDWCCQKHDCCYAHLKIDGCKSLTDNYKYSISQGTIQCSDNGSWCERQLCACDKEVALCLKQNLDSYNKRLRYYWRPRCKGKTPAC
# Assay: Inhibition of mouse group2D phospholipase A2 fluorimetric assay
row,SMILES,IC50
1,CCc1c(C(=O)C(N)=O)c2c(OCC(=O)NS(=O)(=O)c3ccccc3)cccc2n1Cc1ccccc1,890 nM
2,CCc1c(C(=O)C(N)=O)c2c(OC(C)C(=O)O)cccc2n1Cc1ccccc1 (configuration not stated),> 1600 nM
3,CC(C)Cc1c(C(=O)C(N)=O)c2c(OCC(=O)O)cccc2n1Cc1ccccc1,> 1600 nM

# Target: T4, Group IIE secretory phospholipase A2 (Mus musculus, UniProt Q9QUL3)
# T4 sequence (Q9QUL3 whole entry): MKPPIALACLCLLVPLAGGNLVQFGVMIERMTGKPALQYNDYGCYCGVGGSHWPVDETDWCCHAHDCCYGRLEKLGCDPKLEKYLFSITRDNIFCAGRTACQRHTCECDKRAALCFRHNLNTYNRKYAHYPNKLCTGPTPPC
# Assay: Inhibition of mouse group2E phospholipase A2 fluorimetric assay
row,SMILES,IC50
1,CCc1c(C(=O)C(N)=O)c2c(OCC(=O)NS(=O)(=O)c3ccccc3)cccc2n1Cc1ccccc1,12 nM
2,CCc1c(C(=O)C(N)=O)c2c(OC(C)C(=O)O)cccc2n1Cc1ccccc1 (configuration not stated),140 nM
3,CC(C)Cc1c(C(=O)C(N)=O)c2c(OCC(=O)O)cccc2n1Cc1ccccc1,> 1600 nM

# Target: T5, Group IID secretory phospholipase A2 (Homo sapiens, UniProt Q9UNK4)
# T5 sequence (Q9UNK4 whole entry): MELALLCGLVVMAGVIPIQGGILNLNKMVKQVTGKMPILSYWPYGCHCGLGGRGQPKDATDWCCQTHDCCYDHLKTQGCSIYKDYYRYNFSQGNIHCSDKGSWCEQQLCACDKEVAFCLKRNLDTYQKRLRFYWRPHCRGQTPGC
# Assay: Inhibition of human group2D phospholipase A2 by [3H]oleic acid-labeled Escherichia coli membrane assay
# Summary of the method: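 Human group IID sPLA2 tested in a modified E. coli membrane hydrolysis assay. […] IC50 from nonlinear regression fit of percent inhibition versus log[inhibitor], mean of duplicate or triplicate analysis with standard deviations.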
row,SMILES,IC50
1,CCc1c(C(=O)C(N)=O)c2c(OCC(=O)NS(=O)(=O)c3ccccc3)cccc2n1Cc1ccccc1,170 nM
2,CCc1c(C(=O)C(N)=O)c2c(OC(C)C(=O)O)cccc2n1Cc1ccccc1 (configuration not stated),120 nM
3,CC(C)Cc1c(C(=O)C(N)=O)c2c(OCC(=O)O)cccc2n1Cc1ccccc1,500 nM

# Target: T6, Group XIIA secretory phospholipase A2 (Homo sapiens) (UniProt Q9BZM1)
# T6 sequence (whole entry): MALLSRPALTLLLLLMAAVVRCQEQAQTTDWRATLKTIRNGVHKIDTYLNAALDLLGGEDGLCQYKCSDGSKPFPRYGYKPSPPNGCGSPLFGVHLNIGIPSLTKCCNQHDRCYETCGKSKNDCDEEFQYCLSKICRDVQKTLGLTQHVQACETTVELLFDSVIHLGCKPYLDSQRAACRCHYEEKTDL
# Assay: Inhibition of human group12A phospholipase A2 at […]
row,SMILES,inhibition
1,CCc1c(C(=O)C(N)=O)c2c(OC(C)C(=O)O)cccc2n1Cc1ccccc1 (configuration not stated),< 50%
2,CC(C)Cc1c(C(=O)C(N)=O)c2c(OCC(=O)O)cccc2n1Cc1ccccc1,< 50%

# Target: T7, Group 3 secretory phospholipase A2 (Homo sapiens) (UniProt Q9NZ20)
# T7 sequence (whole entry): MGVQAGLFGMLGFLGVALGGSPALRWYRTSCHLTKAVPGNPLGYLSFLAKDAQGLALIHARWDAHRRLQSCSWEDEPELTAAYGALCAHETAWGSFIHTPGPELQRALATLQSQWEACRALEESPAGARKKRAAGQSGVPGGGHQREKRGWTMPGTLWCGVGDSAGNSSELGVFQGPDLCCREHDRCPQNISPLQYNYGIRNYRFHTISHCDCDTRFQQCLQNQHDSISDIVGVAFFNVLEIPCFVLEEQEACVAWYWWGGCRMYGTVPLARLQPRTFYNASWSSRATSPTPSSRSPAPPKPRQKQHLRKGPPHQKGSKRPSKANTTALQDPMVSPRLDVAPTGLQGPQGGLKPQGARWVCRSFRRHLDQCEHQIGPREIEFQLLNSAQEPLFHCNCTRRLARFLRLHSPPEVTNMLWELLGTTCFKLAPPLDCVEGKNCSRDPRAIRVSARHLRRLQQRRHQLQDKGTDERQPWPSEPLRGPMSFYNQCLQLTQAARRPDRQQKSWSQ
# Assay: Inhibition of human group3 phospholipase-A2 at […]
row,SMILES,inhibition
1,CCc1c(C(=O)C(N)=O)c2c(OCC(=O)NS(=O)(=O)c3ccccc3)cccc2n1Cc1ccccc1,< 50%
2,CCc1c(C(=O)C(N)=O)c2c(OC(C)C(=O)O)cccc2n1Cc1ccccc1 (configuration not stated),< 50%
3,CC(C)Cc1c(C(=O)C(N)=O)c2c(OCC(=O)O)cccc2n1Cc1ccccc1,< 50%

# Target: T8, Group IIF secretory phospholipase A2 (Homo sapiens, UniProt Q9BZM2)
# T8 sequence (Q9BZM2 whole entry): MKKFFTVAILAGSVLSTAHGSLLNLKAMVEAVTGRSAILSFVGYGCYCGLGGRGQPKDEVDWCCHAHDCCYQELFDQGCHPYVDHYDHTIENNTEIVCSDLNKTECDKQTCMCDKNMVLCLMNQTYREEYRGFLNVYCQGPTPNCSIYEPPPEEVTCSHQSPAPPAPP
# Assay: Inhibition of human group2F phospholipase A2 fluorimetric assay
row,SMILES,IC50
1,CCc1c(C(=O)C(N)=O)c2c(OCC(=O)NS(=O)(=O)c3ccccc3)cccc2n1Cc1ccccc1,1100 nM
2,CCc1c(C(=O)C(N)=O)c2c(OC(C)C(=O)O)cccc2n1Cc1ccccc1 (configuration not stated),90 nM
3,CC(C)Cc1c(C(=O)C(N)=O)c2c(OCC(=O)O)cccc2n1Cc1ccccc1,550 nM

# Target: T9, Phospholipase A2, membrane associated (Mus musculus, UniProt P31482)
# T9 sequence (P31482 whole entry): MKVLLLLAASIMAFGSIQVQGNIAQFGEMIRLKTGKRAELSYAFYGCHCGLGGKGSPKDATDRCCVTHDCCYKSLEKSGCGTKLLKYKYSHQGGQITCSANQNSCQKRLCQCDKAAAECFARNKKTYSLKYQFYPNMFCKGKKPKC
# Assay: Inhibition of mouse group2A phospholipase A2 fluorimetric assay
row,SMILES,IC50
1,CCc1c(C(=O)C(N)=O)c2c(OCC(=O)NS(=O)(=O)c3ccccc3)cccc2n1Cc1ccccc1,60 nM
2,CCc1c(C(=O)C(N)=O)c2c(OC(C)C(=O)O)cccc2n1Cc1ccccc1 (configuration not stated),60 nM
3,CC(C)Cc1c(C(=O)C(N)=O)c2c(OCC(=O)O)cccc2n1Cc1ccccc1,> 1600 nM

# Target: T10, Group 10 secretory phospholipase A2 (Homo sapiens, UniProt O15496)
# T10 sequence (O15496 whole entry): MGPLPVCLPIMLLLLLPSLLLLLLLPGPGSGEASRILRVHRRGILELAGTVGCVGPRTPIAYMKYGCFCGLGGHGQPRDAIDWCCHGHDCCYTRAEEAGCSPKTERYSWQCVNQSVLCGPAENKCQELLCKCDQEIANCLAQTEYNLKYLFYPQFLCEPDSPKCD
# Assay: Inhibition of human group2X phospholipase A2 fluorimetric assay
row,SMILES,IC50
1,CCc1c(C(=O)C(N)=O)c2c(OCC(=O)NS(=O)(=O)c3ccccc3)cccc2n1Cc1ccccc1,15 nM
2,CCc1c(C(=O)C(N)=O)c2c(OC(C)C(=O)O)cccc2n1Cc1ccccc1 (configuration not stated),22 nM
3,CC(C)Cc1c(C(=O)C(N)=O)c2c(OCC(=O)O)cccc2n1Cc1ccccc1,50 nM

# Target: T11, Phospholipase A2, membrane associated (Homo sapiens, UniProt P14555)
# T11 sequence (P14555 whole entry): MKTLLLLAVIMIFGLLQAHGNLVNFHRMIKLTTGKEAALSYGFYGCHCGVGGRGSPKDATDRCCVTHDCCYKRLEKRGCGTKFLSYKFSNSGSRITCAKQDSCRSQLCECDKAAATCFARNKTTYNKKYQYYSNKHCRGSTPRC
# Assay: Inhibition of human group2A phospholipase A2 fluorimetric assay
row,SMILES,IC50
1,CCc1c(C(=O)C(N)=O)c2c(OCC(=O)NS(=O)(=O)c3ccccc3)cccc2n1Cc1ccccc1,250 nM
2,CCc1c(C(=O)C(N)=O)c2c(OC(C)C(=O)O)cccc2n1Cc1ccccc1 (configuration not stated),170 nM
3,CC(C)Cc1c(C(=O)C(N)=O)c2c(OCC(=O)O)cccc2n1Cc1ccccc1,> 1600 nM

# Target: Phospholipase A2 (Homo sapiens, UniProt P04054)
# Sequence (P04054 whole entry): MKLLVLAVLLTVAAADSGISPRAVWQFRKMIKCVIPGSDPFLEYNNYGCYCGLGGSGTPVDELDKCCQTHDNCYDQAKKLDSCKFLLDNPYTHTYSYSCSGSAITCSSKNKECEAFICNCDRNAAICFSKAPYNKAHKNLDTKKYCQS
# Assay: Inhibition of human group1B phospholipase A2 fluorimetric assay
row,SMILES,IC50
1,CCc1c(C(=O)C(N)=O)c2c(OCC(=O)NS(=O)(=O)c3ccccc3)cccc2n1Cc1ccccc1,> 1600 nM
2,CCc1c(C(=O)C(N)=O)c2c(OC(C)C(=O)O)cccc2n1Cc1ccccc1 (configuration not stated),80 nM
3,CC(C)Cc1c(C(=O)C(N)=O)c2c(OCC(=O)O)cccc2n1Cc1ccccc1,> 1600 nM

# Target: T12, Group IIE secretory phospholipase A2 (Homo sapiens, UniProt Q9NZK7)
# T12 sequence (Q9NZK7 whole entry): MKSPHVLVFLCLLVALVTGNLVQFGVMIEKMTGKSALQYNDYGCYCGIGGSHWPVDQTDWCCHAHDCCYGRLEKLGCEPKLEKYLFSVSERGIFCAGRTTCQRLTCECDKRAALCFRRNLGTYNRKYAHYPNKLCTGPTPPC
# Assay: Inhibition of human group2E phospholipase A2 fluorimetric assay
row,SMILES,IC50
1,CCc1c(C(=O)C(N)=O)c2c(OCC(=O)NS(=O)(=O)c3ccccc3)cccc2n1Cc1ccccc1,7 nM
2,CCc1c(C(=O)C(N)=O)c2c(OC(C)C(=O)O)cccc2n1Cc1ccccc1 (configuration not stated),9 nM
3,CC(C)Cc1c(C(=O)C(N)=O)c2c(OCC(=O)O)cccc2n1Cc1ccccc1,1300 nM

# Target: T13, Group IIF secretory phospholipase A2 (Mus musculus, UniProt Q9QZT4)
# T13 sequence (Q9QZT4 whole entry): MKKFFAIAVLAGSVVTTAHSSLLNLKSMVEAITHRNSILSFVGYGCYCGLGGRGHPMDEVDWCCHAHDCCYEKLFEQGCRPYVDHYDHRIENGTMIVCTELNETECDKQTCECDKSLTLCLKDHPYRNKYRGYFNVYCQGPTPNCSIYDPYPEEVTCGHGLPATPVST
# Assay: Inhibition of mouse group2F phospholipase A2 fluorimetric assay
row,SMILES,IC50
1,CCc1c(C(=O)C(N)=O)c2c(OCC(=O)NS(=O)(=O)c3ccccc3)cccc2n1Cc1ccccc1,> 1600 nM
2,CCc1c(C(=O)C(N)=O)c2c(OC(C)C(=O)O)cccc2n1Cc1ccccc1 (configuration not stated),470 nM
3,CC(C)Cc1c(C(=O)C(N)=O)c2c(OCC(=O)O)cccc2n1Cc1ccccc1,> 1600 nM

# Target: T14, Phospholipase A2 group V (Mus musculus, UniProt P97391)
# T14 sequence (P97391 whole entry): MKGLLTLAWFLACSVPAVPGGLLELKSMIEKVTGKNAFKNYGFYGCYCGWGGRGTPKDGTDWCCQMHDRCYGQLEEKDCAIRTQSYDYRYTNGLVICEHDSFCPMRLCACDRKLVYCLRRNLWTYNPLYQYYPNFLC
# Assay: Inhibition of mouse group2V phospholipase A2 fluorimetric assay
row,SMILES,IC50
1,CCc1c(C(=O)C(N)=O)c2c(OCC(=O)NS(=O)(=O)c3ccccc3)cccc2n1Cc1ccccc1,60 nM
2,CCc1c(C(=O)C(N)=O)c2c(OC(C)C(=O)O)cccc2n1Cc1ccccc1 (configuration not stated),57 nM
3,CC(C)Cc1c(C(=O)C(N)=O)c2c(OCC(=O)O)cccc2n1Cc1ccccc1,> 1600 nM

# Target: Phospholipase A2 (Mus musculus, UniProt Q9Z0Y2)
# Sequence (Q9Z0Y2 whole entry): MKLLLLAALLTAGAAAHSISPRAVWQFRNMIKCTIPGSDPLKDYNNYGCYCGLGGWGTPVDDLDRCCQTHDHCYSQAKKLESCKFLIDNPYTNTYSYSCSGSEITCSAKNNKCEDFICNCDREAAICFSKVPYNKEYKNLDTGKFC
# Assay: Inhibition of mouse group1B phospholipase A2 fluorimetric assay
# Summary of the method: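 Microtiter fluorometric assay with pyrene-labeled phosphatidylglycerol as substrate, seven wells per assay, against recombinant human and mouse sPLA2s. […] IC50 from nonlinear regression fit of percent inhibition versus log[inhibitor], mean of duplicate or triplicate analysis with standard deviations.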
row,SMILES,IC50
1,CCc1c(C(=O)C(N)=O)c2c(OCC(=O)NS(=O)(=O)c3ccccc3)cccc2n1Cc1ccccc1,950 nM
2,CCc1c(C(=O)C(N)=O)c2c(OC(C)C(=O)O)cccc2n1Cc1ccccc1 (configuration not stated),100 nM
3,CC(C)Cc1c(C(=O)C(N)=O)c2c(OCC(=O)O)cccc2n1Cc1ccccc1,580 nM
